Test [1] concerns the target Acetylcholinesterase (Homo sapiens) (UniProt P22303).
In another test the test system is Candida albicans. Kind of test: Antifungal activity against Candida albicans by broth dilution method. The test is classed as functional. A digest of the protocol: (§1)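 Antifungal MIC determined by broth dilution, reported in µg/mL. Amphotericin B served as the positive control.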
In general terms: Dilution methods test growth across graded concentrations, often in twofold steps.

The subject of test [2] is Staphylococcus aureus. Kind of test: Antibacterial activity against methicillin-resistant Staphylococcus aureus by broth dilution method. In kind it is functional. The essentials:
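Broth dilution giving an MIC in µg/mL, with gentamicin as the antibacterial positive control. The same series covered E. coli, K. pneumoniae, S. aureus, S. pyogenes and two fungi.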

The subject of the next test is Klebsiella pneumoniae. The test is described as follows: Antibacterial activity against Klebsiella pneumoniae by broth dilution method. In kind it is functional. The essentials:
(§2)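 Broth dilution MIC determination against the bacterium, reported in µg/mL. Gentamicin served as the positive control.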

Another test relates to Cryptococcus neoformans. Kind of test: Antifungal activity against Cryptococcus neoformans by broth dilution method. In kind it is functional. The essentials: as §1
The next test relates to Escherichia coli. The test is described as follows: Antibacterial activity against Escherichia coli by broth dilution method. In kind it is functional. The essentials:
as §2

The subject of test [3] is Staphylococcus aureus. Kind of test: Antibacterial activity against Staphylococcus aureus by broth dilution method. The test is classed as functional. The essentials: as §2
Another test relates to Streptococcus pyogenes. The test is described as follows: Antibacterial activity against Streptococcus pyogenes by broth dilution method. In kind it is functional. A digest of the protocol: as §2

The values below come from ChEMBL document CHEMBL1806392, “Phytochemical studies on Stemona aphylla: isolation of a new stemofoline alkaloid and six new stemofurans” (2011).

≈ marks a conversion by molar mass, not a printed value.

Acetylcholinesterase (Homo sapiens), sequence (P22303 whole entry): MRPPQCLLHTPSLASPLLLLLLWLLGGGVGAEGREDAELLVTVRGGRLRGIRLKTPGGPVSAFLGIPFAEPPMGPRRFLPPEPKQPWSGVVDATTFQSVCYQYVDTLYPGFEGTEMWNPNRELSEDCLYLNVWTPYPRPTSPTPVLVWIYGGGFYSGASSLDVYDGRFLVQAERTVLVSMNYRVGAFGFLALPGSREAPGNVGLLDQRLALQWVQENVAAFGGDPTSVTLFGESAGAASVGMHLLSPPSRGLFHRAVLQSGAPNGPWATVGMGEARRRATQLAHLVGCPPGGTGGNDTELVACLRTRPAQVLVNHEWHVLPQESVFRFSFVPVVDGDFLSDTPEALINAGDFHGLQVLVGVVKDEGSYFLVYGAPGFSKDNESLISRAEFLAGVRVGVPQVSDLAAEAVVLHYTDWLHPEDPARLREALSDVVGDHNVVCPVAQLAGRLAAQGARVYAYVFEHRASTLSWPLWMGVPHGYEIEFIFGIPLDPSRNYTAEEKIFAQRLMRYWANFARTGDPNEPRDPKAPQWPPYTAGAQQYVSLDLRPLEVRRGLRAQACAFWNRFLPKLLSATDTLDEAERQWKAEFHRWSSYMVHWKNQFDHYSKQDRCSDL

Turning to `CC[C@H](O)C[C@@]12[C@@H]3C[C@H]4[C@H]5[C@H](C)[C@@H]([C@@H]6OC(=O)C(C)=C6OC)O[C@]5(O3)[C@@H]1CCN42`, the MIC in test [1] was determined as 100 ng.
On to `COc1cc(OC)c(C)c(-c2cc3c(O)cc(OC)cc3o2)c1` [STEMOFURAN P], for which the MIC amounted to 15.6 µg/mL (≈ 49.6 µM) in the test on Candida albicans; 62.5 µg/mL (≈ 199 µM) against Staphylococcus aureus [2]; 125 µg/mL (≈ 398 µM) in the test on Klebsiella pneumoniae; 7.8 µg/mL (≈ 24.8 µM) with Cryptococcus neoformans; 62.5 µg/mL (≈ 199 µM) with Escherichia coli; 31.3 µg/mL (≈ 99.6 µM) in the test on Staphylococcus aureus [3].
On to `COc1cc(O)c(C)c(-c2cc3c(O)cc(OC)cc3o2)c1` [STEMOFURAN M], for which the MIC in the test on Candida albicans was determined as 31.3 µg/mL (≈ 104 µM); against Staphylococcus aureus [2], 31.3 µg/mL (≈ 104 µM); in the test on Streptococcus pyogenes it was 62.5 µg/mL (≈ 208 µM); with Klebsiella pneumoniae, 62.5 µg/mL (≈ 208 µM); against Cryptococcus neoformans it was 31.3 µg/mL (≈ 104 µM); with Escherichia coli it was 125 µg/mL (≈ 416 µM). Also, in the test on Staphylococcus aureus [3], the MIC worked out at 31.3 µg/mL (≈ 104 µM).
`COc1cc(-c2cc3c(O)cccc3o2)c(C)c(O)c1C` [STEMOFURAN E]: the MIC stood at 31.3 µg/mL (≈ 110 µM) against Candida albicans; 15.6 µg/mL (≈ 54.9 µM) with Staphylococcus aureus [2]; 62.5 µg/mL (≈ 220 µM) against Klebsiella pneumoniae; 7.8 µg/mL (≈ 27.4 µM) with Cryptococcus neoformans; 62.5 µg/mL (≈ 220 µM) with Escherichia coli; 62.5 µg/mL (≈ 220 µM) in the test with Staphylococcus aureus [3].
In test [1], `CCCC[C@@]12C3CCN1[C@H]1C[C@H]2O[C@@]32O/C(=C3\OC(=O)C(C)=C3OC)[C@@H](C)[C@H]12` returned an MIC of 10 ng.
Regarding `COc1cc(-c2cc3c(O)cccc3o2)c(C)c(OC)c1C` [STEMOFURAN J], the MIC against Candida albicans is 31.3 µg/mL (≈ 105 µM); with Staphylococcus aureus [2], 15.6 µg/mL (≈ 52.3 µM); with Streptococcus pyogenes, 62.5 µg/mL (≈ 209 µM); in the test with Klebsiella pneumoniae, 62.5 µg/mL (≈ 209 µM); in the test on Cryptococcus neoformans, 7.8 µg/mL (≈ 26.1 µM); against Escherichia coli it was 62.5 µg/mL (≈ 209 µM). Moreover, the MIC against Staphylococcus aureus [3] is 62.5 µg/mL (≈ 209 µM).
Take `C[C@@H]1[C@H](O)[C@@H](C)/C=C/C=C/C=C/C=C/C=C/C=C/C=C/[C@H](O[C@@H]2O[C@H](C)[C@@H](O)[C@H](N)[C@@H]2O)C[C@@H]2O[C@](O)(C[C@@H](O)C[C@@H](O)[C@H](O)CC[C@@H](O)C[C@@H](O)CC(=O)O[C@H]1C)C[C@H](O)[C@H]2C(=O)O` [AMPHOTERICIN B]: the MIC against Candida albicans stood at 15.6 µg/mL (≈ 16.9 µM); against Cryptococcus neoformans it was 3.9 µg/mL (≈ 4.22 µM).
With `CC/C=C/[C@@]12[C@@H]3C[C@H]4[C@H]5[C@H](C)/C(=C6/OC(=O)C(C)=C6OC)O[C@]5(O3)[C@@H]1CCN42`, in test [1], the MIC came to 5 ng.
On the same count and under the same terms, the result for `CC[C@H](O)C[C@@]12[C@@H]3C[C@H]4[C@H]5[C@H](C)[C@@H]([C@H]6OC(=O)C(C)=C6OC)O[C@]5(O3)[C@@H]1CCN42` reads 50 ng; that for `CC[C@H](O)C[C@@]12[C@@H]3C[C@H]4[C@H]5[C@H](C)/C(=C6\OC(=O)C(C)=C6OC)O[C@]5(O3)[C@@H]1CCN42`, 10 ng; that for `CC[C@H](O)C[C@@]12[C@@H]3C[C@H]4[C@H]5[C@H](C)/C(=C6/OC(=O)C(C)=C6OC)O[C@]5(O3)[C@@H]1CCN42`, 10 ng.
Regarding GENTAMICIN, the MIC in the test with Staphylococcus aureus [2] turned out to be 45 µg/mL; against Streptococcus pyogenes, 5.6 µg/mL; against Klebsiella pneumoniae, 11.3 µg/mL; against Escherichia coli, 11.3 µg/mL; with Staphylococcus aureus [3], 22.5 µg/mL.
